From PMC6445238 (Drug Design, Development and Therapy, 2019)

Tests used:
Single ascending dose = type: in vivo, human
In short: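 After a single oral dose, plasma was sampled predose and at 0.25–72 h, and urine was collected over 0–24 h. Samples were mixed with DMSO and a deuterated internal standard, extracted with methanol, diluted with 0.1% ammonium acetate, and run by UPLC-MS/MS using MRM at m/z 460.1→214.2. Analysis was non-compartmental: t1/2 = 0.693/λz, AUC by linear trapezoidal rule, BLQ values before Cmax set to zero.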

[1] = MAD study, safety and tolerability; type: in vivo, human; conditions: young, N=6
In short: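 MAD cohorts were 6 active and 2 placebo healthy males, dosed once daily for 7 days, confined day −1 to day 8, with follow-up on day 14. Safety was monitored by vital signs, clinical labs, 12-lead ECG, physical exams, and AEs reported by subjects or observed by investigators. AEs were coded with MedDRA 19.1. Counts are given as subjects with AEs, % of the safety population. Placebo subjects were pooled.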

## Cc1nn(Cc2ccc(Br)cc2)c(C)c1NC(=O)CSc1ccccc1 [KM-819]
Single ascending dose; SAD
  variability (CV%) of AUCinf and Cmax: up to 55%
Single ascending dose; SAD, 10–400 mg
  dose proportionality of plasma exposure (AUC and Cmax) after a single dose: less than dose-proportional increase
Single ascending dose; SAD, all subjects
  24-hour recovery in urine (percent of dose): less than 1%
Single ascending dose; single 10 mg, young
  AUCinf, geometric mean (CV%): 594.2 (24.4) ng·h/mL
  AUClast, geometric mean (CV%): 583.4 (24.5) ng·h/mL
  CL/F, geometric mean (CV%): 16,830 (24.4) mL/h
  Cmax, geometric mean (CV%): 244.1 (31.4) ng/mL
  Tmax, median (min–max): 1.50 (0.50–2.00) h
  t1/2, geometric mean (CV%): 1.786 (28.3) h
  tlag, median (min–max): 0.00 (0.00–0.25) h
Single ascending dose; single 30 mg, young
  AUCinf, geometric mean (CV%): 1,731 (17.3) ng·h/mL
  AUClast, geometric mean (CV%): 1,705 (17.1) ng·h/mL
  CL/F, geometric mean (CV%): 17,340 (17.3) mL/h
  Cmax, geometric mean (CV%): 503.6 (28.0) ng/mL
  Tmax, median (min–max): 1.00 (0.50–2.00) h
  t1/2, geometric mean (CV%): 4.791 (25.0) h
  tlag, median (min–max): 0.00 (0.00–0.00) h
Single ascending dose; single 100 mg, young
  AUCinf, geometric mean (CV%): 4,872 (30.8) ng·h/mL
  AUClast, geometric mean (CV%): 4,306 (31.1) ng·h/mL
  CL/F, geometric mean (CV%): 20,530 (30.8) mL/h
  Cmax, geometric mean (CV%): 1,152 (36.7) ng/mL
  Tmax, median (min–max): 2.00 (1.00–4.00) h
  t1/2, geometric mean (CV%): 9.159 (41.2) h
  tlag, median (min–max): 0.00 (0.00–0.00) h
Single ascending dose; single 200 mg
  AUC higher in elderly than in young: 49%
  Cmax, elderly compared with young: similar
  t1/2 higher in elderly than in young: 17%
Single ascending dose; single 200 mg, elderly
  AUCinf, geometric mean (CV%): 10,970 (9.8) ng·h/mL
  AUClast, geometric mean (CV%): 10,840 (10.3) ng·h/mL
  CL/F, geometric mean (CV%): 18,230 (9.8) mL/h
  Cmax, geometric mean (CV%): 1,766 (26.0) ng/mL
  Tmax, median (min–max): 2.00 (1.0–4.00) h
  t1/2, geometric mean (CV%): 10.55 (28.5) h
  tlag, median (min–max): 0.00 (0.00–0.00) h
Single ascending dose; single 200 mg, young
  AUCinf, geometric mean (CV%): 7,338 (51.9) ng·h/mL
  AUClast, geometric mean (CV%): 7,637 (47.7) ng·h/mL
  CL/F, geometric mean (CV%): 27,260 (51.9) mL/h
  Cmax, geometric mean (CV%): 1,879 (55.3) ng/mL
  Tmax, median (min–max): 2.00 (1.00–4.00) h
  t1/2, geometric mean (CV%): 9.010 (71.6) h
  tlag, median (min–max): 0.00 (0.00–0.25) h
Single ascending dose; single 400 mg, young
  AUCinf, geometric mean (CV%): 12,640 (36.1) ng·h/mL
  AUClast, geometric mean (CV%): 12,210 (33.3) ng·h/mL
  CL/F, geometric mean (CV%): 31,650 (36.1) mL/h
  Cmax, geometric mean (CV%): 2,767 (43.4) ng/mL
  Tmax, median (min–max): 4.00 (2.00–4.00) h
  t1/2, geometric mean (CV%): 8.527 (63.2) h
  tlag, median (min–max): 0.00 (0.00–0.00) h
[1]; 30 mg QD 7 days
  Abdominal discomfort, number of subjects (%): 0
  Abdominal pain, number of subjects (%): 0
  Anxiety, number of subjects (%): 0
  Back pain, number of subjects (%): 0
  Diarrhea, number of subjects (%): 0
  Dizziness, number of subjects (%): 1 (16.7)
  Epistaxis, number of subjects (%): 0
  Erythema of eyelid, number of subjects (%): 0
  Erythema, number of subjects (%): 0
  Headache, number of subjects (%): 2 (33.3)
  Hyperbilirubinemia, number of subjects (%): 0
  Hyperhidrosis, number of subjects (%): 0
  Hypoesthesia, number of subjects (%): 0
  Insomnia, number of subjects (%): 0
  Muscle hemorrhage, number of subjects (%): 0
  Musculoskeletal stiffness, number of subjects (%): 0
  Nausea, number of subjects (%): 2 (33.3)
  Neck pain, number of subjects (%): 0
  Oropharyngeal pain, number of subjects (%): 0
  Subjects with any TEAEs, number of subjects (%): 2 (33.3)
  Vomiting, number of subjects (%): 2 (33.3)
[1]; 100 mg QD 7 days
  Abdominal discomfort, number of subjects (%): 0
  Abdominal pain, number of subjects (%): 0
  Anxiety, number of subjects (%): 0
  Back pain, number of subjects (%): 2 (33.3)
  Diarrhea, number of subjects (%): 0
  Dizziness, number of subjects (%): 1 (16.7)
  Epistaxis, number of subjects (%): 0
  Erythema of eyelid, number of subjects (%): 0
  Erythema, number of subjects (%): 0
  Headache, number of subjects (%): 1 (16.7)
